Experimental data from PubChem BioAssay AID493160 (Sanford-Burnham Center for Chemical Genomics, 2011).
In all, about 340,000 compounds went through this assay and about 540 (0.16%) were called active.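 The calls were made as follows: active = inhibition above about 35% when tested at 20 µM (limit read from the data); inactive = the rest.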 Many of the other results were omitted from the sample, so actives are more common in it than they were.

Molecular target: Hexokinase HKDC1 (Homo sapiens) (UniProt Q2TB90)
Assay: HKDC1 hexokinase inhibitors, primary screen, biochemical, fluorescence, uHTS (AID 493160);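 also: plate controls were DMSO wells with enzyme for no effect and DMSO wells lacking enzyme for full effect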
Settings: recombinant HKDC1, G6PDH/diaphorase resazurin coupled fluorescence; at 20 µM; active compounds read high
Method in brief: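 Material – in-house recombinant HK5 (HKDC1) enzyme · Quantity – HKDC1 at 5 µg/mL · Buffer or medium – pH 8.0 Tris buffer with 10 mM MgCl2 · Reagent – glucose with 1 mM ATP · Dosing – single 20 µM dose · Times – reaction time 90 min, room temperature, protected from light · Technique – resorufin fluorescence at 613 nm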

Chain of Hexokinase HKDC1 (Homo sapiens) (Q2TB90 whole entry, looked up): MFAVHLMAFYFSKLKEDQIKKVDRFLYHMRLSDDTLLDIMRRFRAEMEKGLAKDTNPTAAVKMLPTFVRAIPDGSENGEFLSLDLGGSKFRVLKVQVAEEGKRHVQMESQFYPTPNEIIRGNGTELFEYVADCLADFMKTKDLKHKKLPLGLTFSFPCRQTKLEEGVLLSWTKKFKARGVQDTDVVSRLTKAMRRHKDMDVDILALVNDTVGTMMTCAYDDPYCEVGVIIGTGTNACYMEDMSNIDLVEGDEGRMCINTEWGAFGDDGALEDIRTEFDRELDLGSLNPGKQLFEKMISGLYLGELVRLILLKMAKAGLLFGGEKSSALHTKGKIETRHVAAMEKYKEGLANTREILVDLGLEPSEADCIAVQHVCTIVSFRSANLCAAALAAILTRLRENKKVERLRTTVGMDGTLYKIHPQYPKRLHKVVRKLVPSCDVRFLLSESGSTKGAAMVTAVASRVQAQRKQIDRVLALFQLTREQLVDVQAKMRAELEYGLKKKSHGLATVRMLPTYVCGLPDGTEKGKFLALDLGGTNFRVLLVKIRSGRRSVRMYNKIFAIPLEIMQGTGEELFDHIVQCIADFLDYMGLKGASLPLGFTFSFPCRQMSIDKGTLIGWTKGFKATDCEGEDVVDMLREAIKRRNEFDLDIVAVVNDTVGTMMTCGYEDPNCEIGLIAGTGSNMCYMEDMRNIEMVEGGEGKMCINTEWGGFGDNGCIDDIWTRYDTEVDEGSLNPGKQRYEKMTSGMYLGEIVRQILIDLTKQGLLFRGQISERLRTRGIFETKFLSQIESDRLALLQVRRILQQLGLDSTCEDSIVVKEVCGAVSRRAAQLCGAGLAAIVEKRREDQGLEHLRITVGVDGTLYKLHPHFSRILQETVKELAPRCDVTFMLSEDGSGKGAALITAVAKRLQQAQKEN

inhibition, active:
CCOC(=O)CSc1nc2ccc(C)cc2n2cnnc12 53%
CN1c2ccc(C=O)c3c(C=O)ccc(c23)N(C)C1(C)C 36.4%
CCn1cc(C(=O)NCc2ccc3c(c2)OCO3)c2cc(OC)c(OC)cc2c1=O 37.8%
COc1ccc2c(c1)c(=Cc1ccc(N(C)C)cc1)c1cc(-c3ccccc3)[n+](C)n12 43.2%
O=c1[nH]c2ccccc2n2c(-c3ccccc3)nnc12 46.7%
O=c1ccc2c(-c3ccccc3S(=O)(=O)O)c3ccc(O)c(O)c3oc-2c1O 38.4%

inhibition, inactive:
COCCCNC(NC(=O)c1ccc(OC)cc1)C(Cl)(Cl)Cl (stereo not drawn) -2.25%
O=C(Cn1c2[n+](c3ccc(C(F)(F)F)cc31)CCCCC2)Nc1c(F)cccc1F 1.03%
Cc1cc(Cl)ccc1C(=O)C1CCCN(C(=O)CCN2CCCO2)C1 (stereo not drawn) -7.55%
CCCc1nc2oc3c(=O)[nH]cnc3c2c2c1COC(C)(C)C2 27.4%
COc1ccc(CCN2CNc3c(c(=O)n(C)c(=O)n3C)C2)cc1OC 6.26%
Cc1cc(C)c(S(=O)(=O)N2CCOCC2)cc1C -10.1%
C=CCCN(Cc1ccccc1)S(=O)(=O)c1ccccc1Br 2.98%
Cc1ccc(N(C(=O)c2ccc(S(=O)(=O)N(C)C)cc2)C2C=CS(=O)(=O)C2)cc1 (stereo not drawn) -6.81%
Cn1c2ccccc2c2cc(/C=C(\NC(=O)c3ccccc3)C(=O)NCC(=O)O)ccc21 -5.19%
N#Cc1ccc(C2N=C(c3ccccc3)NO2)cc1 (stereo not drawn) 0.41%
CCc1[nH]nc(C(=O)N2CCCC(CNS(=O)(=O)c3cccs3)C2)c1C (stereo not drawn) -4.96%
CC(=O)c1c(C)[nH]c(C(=O)COC(=O)c2cccc(S(=O)(=O)N(C)c3ccccc3)c2)c1C 16.7%
CC1CCN(S(=O)(=O)c2ccc(S(=O)(=O)NCc3cccnc3)cc2)CC1 -6.19%
Cc1cc[n+](-c2[nH]c(=O)sc2/C=N/NC(=O)c2ccccc2[O-])cc1C -1.94%
Clc1ccc(C[n+]2cc(-c3ccc(Cl)cc3)n3c2CCC3)cc1 -3.08%
O=C(CC1NCCc2ccccc21)Nc1cccc(Cl)c1 (stereo not drawn) 8.29%
C/C(=N\NC(=O)COc1ccc(C)cc1[N+](=O)[O-])c1ccc2c(c1)OCCO2 2.16%
CCN(Cc1ccccc1)S(=O)(=O)c1cc2c3c(c1)CCN3C(=O)CC2 4.66%
CC(C)C[C@H](NC(=O)N1CC(=O)Nc2ccccc21)C(=O)N[C@H](Cc1ccccc1)C(=O)O -0.33%
Nc1c(NCCc2ccccc2)c2ccccc2oc1=O -1.28%
COc1ccc(C(=O)Nc2cc(S(=O)(=O)N3CCCC3)ccc2Cl)cc1 1.91%
CCOC(=O)c1ccccc1NC(=O)COC(=O)C(Cc1c[nH]c2ccccc12)NC(C)=O (stereo not drawn) 0.25%
CC(CNC(=O)c1ccc(N)cc1)NC(=O)c1ccc(N)cc1 (stereo not drawn) -6.68%
COc1ccc(S(=O)(=O)N2CCCC2CNC(=O)C(=O)NC2CC2)cc1 (stereo not drawn) 0.83%
Cc1ccc(CNC(=O)CCS(=O)(=O)c2ccc3c(c2)CC(C)N3C(=O)C2CC2)o1 (stereo not drawn) -0.82%
Cc1ccc(OS(=O)Nc2cccc3nccnc23)cc1 (stereo not drawn) 6.4%
C#CCOCCOCCOCCNc1nc(N2CCN(C(=O)C([C@@H](C)CC)n3cc(C(N)COC(=O)C(F)(F)F)nn3)CC2)nc(N2CCN(C(=O)[C@H](Cc3ccc(O)cc3)n3cc(C(N)[C@H](C)CC)nn3)CC2)n1 (stereo partly drawn) 1.5%
CC(=O)N(CC1CCCO1)C1(C(=O)NC2CCCC2)CCCCC1 (stereo not drawn) 2.48%
CCN(C[C@H]1N[C@@](Cc2ccccc2)(C(=O)OC)[C@H]2C(=O)N(Cc3ccccc3)C(=O)[C@@H]12)C(=O)c1ccc(C)cc1 -6.61%
COc1ccc(N(C(=O)c2cccnc2)S(=O)(=O)c2ccc(OC)c(OC)c2)cc1 -5.15%
Cc1c(-c2ccccc2)cn2c1-c1ccc(C)n1CC2 1.47%
CCCCn1c(N)c(N(CCOC)C(=O)COc2c(C)cccc2C)c(=O)[nH]c1=O -3.46%
O=C(O)CCCCCCCCCC[n+]1ccccc1 -10.3%
COc1ccc(NC(=O)CCC(=O)Nc2cc(OC)c(NC(=O)c3ccco3)cc2OC)c(OC)c1 1.97%
O=C(COc1ccccc1)Nc1cc2c3c(c1)CC(=O)N3CCC2 -4.21%
Cc1noc(C)c1S(=O)(=O)N(C)C[C@H]1Oc2ccc(NC(=O)C3CC3)cc2C(=O)N([C@H](C)CO)C[C@@H]1C 3.28%
CC(C)(C)OC(=O)N(Cc1ccccc1)Cc1ccc(OCc2cccc(NC(=O)c3ccccc3)c2)cc1 -0.76%
CCCC(=O)N1CCC(CCC(=O)NC2CC2)CC1 -4.77%
Cc1noc(/C=C/c2ccco2)c1S(=O)(=O)N1CCC(C(=O)Nc2ccc(Cl)cn2)CC1 -6%
CCCCN(C(=O)c1cccc(N2C(=O)c3ccccc3C2=O)c1)c1c(N)n(CCCC)c(=O)[nH]c1=O -1.42%
Cc1cc2cc3c(N)[nH]nc3nc2cc1C 1.11%
COc1ccc(C(=O)COC(=O)Cn2cnc3c2c(=O)n(C)c(=O)n3C)c(OC)c1 -0.76%
CC(C)(C)NC(=O)CSc1nnc(NC(=O)CCc2ccccc2)s1 -2.99%
COc1cc(OC)c(C(=O)NCc2ccc3c(c2)OCO3)cc1OC -0.69%
CCn1cc(C(=O)OCC(=O)Nc2cccc(C)c2)c(=O)c2ccc(C)nc21 -3.21%
C=CCNC(=O)c1cc2nc(C3CC3)cc(C(F)F)n2n1 14%
O=C1C(=O)N(CCCN2CCOCC2)C(c2ccc([N+](=O)[O-])cc2)/C1=C(\O)c1ccc2c(c1)OCCO2 (stereo not drawn) -4.72%
O=C(COC(=O)c1ccccc1NC(=O)c1ccco1)Nc1ccc2c(c1)OC(F)(F)O2 -9.13%
CC(=O)N1CSCC1C(=O)O (stereo not drawn) -1.3%
O=c1oc2ccccc2c(=O)c2ccccc12 -8.91%
C=C(C)c1cccc(C(C)(C)NC(=O)NCCN(CC)CC)c1 13%
Cc1cccc([C@@H]2[C@@H]3C(=O)N(C)C(=O)[C@@H]3[C@@H]3C(=O)Nc4ccccc4C(=O)N23)c1 -0.25%
CCOC(=O)c1ccc2c(c1)nc(SCC(=O)NC(C)C)n2CC -4.33%
COc1ccc(CCNC(=O)C(Sc2ccccn2)c2ccccc2)cc1OC (stereo not drawn) -5.11%
COC(=O)c1c(C)c(C)nc(N)c1C#N 3.54%
Oc1c(C(c2ccco2)N2CCC3(CC2)OCCO3)sc2ncnn12 (stereo not drawn) 0.37%
O=C1N[C@@H](Cc2ccccc2)C(=O)N2[C@H]1C[C@]1(Br)c3ccccc3N(S(=O)(=O)c3ccccc3)[C@H]21 8.21%
CN(C)c1ccc(C(=S)N2CCN(C(=S)Nc3ccc(Cl)cc3)CC2)cc1 7.9%
Cc1cc(=O)[nH]c2nnnn12 7.5%
O=C(CNC(=O)Cc1ccccc1)NCC(=O)OCC(=O)c1ccccc1Cl 8.72%
COCCN(C(=O)CSCc1ccc(C)cc1)c1c(N)n(CC(C)C)c(=O)[nH]c1=O -4.58%
Cc1cc(C)n(CCNC(=O)CC2C(=O)NCCN2Cc2ccc(C)o2)n1 (stereo not drawn) -9.7%
CCOC(=O)/C(=C\c1ccc([N+](=O)[O-])cc1)C(=O)c1cc(C(C)=O)c(Nc2ccccc2)s1 33.5%
CC[C@@]1(C(=O)OC)N[C@H](CN(C)C(C)=O)[C@@H]2C(=O)N(C)C(=O)[C@@H]21 -5.2%
O=C(/C=C/c1cccc(C(F)(F)F)c1)N1CCN(c2ccccn2)CC1 3.47%
CN1CCN(c2ccccc2NC(=O)COc2ccc(C3CCCCC3)cc2)CC1 -0.75%
COc1cc(OC)cc(C(=O)NCC(=O)N2CCCCCCC2)c1 -3.62%
Cc1nn(C)c(C)c1NS(=O)(=O)c1ccc(OC(F)(F)F)cc1 -3.33%
O=C(C1CCN(S(=O)(=O)c2cnc[nH]2)CC1)N1CCN(Cc2ccc3c(c2)OCO3)CC1 0.71%
CCS(=O)(=O)N1Cc2ccccc2CC1C(=O)Nc1ccc(OC)cc1OC (stereo not drawn) -2.83%
O=C(COC(=O)Cn1cnc2ccccc2c1=O)NCc1ccccc1Cl -10.3%
COc1ccc(CN(Cc2ccc(OC)cc2)C(=O)c2cccs2)cc1 1.52%
COc1cc(NC(=O)C2=C(C)OCCS2)c(Cl)cc1C(=O)NCCN1CCN(C)CC1 -3.87%
CCN(CC(=O)Nc1ccc2c(c1)OCO2)S(=O)(=O)c1ccccc1 -0.97%
C=CCN(Cc1nc(-c2cc(OC)c3c(c2)OCO3)oc1C)C1CCS(=O)(=O)C1 (stereo not drawn) -3.24%
COc1ccc(Cl)cc1C(=O)NNC(=O)c1nc2nc(C)cc(C)n2n1 0.07%
CCOC(=O)CCP(=O)(O)C(O)(c1ccccc1)c1ccccc1 -11.5%
COc1ccccc1CNS(=O)(=O)c1ccc(C)cc1 -4.09%
COc1ccc(N2CCN(C(=O)C3CCN(C(=O)c4ccccc4Cl)CC3)CC2)cc1 -1.69%
CC(C)N(Cc1nnc(-c2ccccc2Br)o1)C(=O)c1cc(Cl)nc2ccccc12 0.82%
Cc1ccc(CNC(=O)CCNS(=O)(=O)c2cccc3nonc23)cc1 10.6%
CC1CN(C2CCN(C(=O)COc3ccccc3)CC2)CC(C)O1 (stereo not drawn) 1.62%
